In the library only some 2.5% were active in any assay of this set; here they are far more common.
MC4R antagonist: MC4R antagonists of cAMP signaling, primary screen, cell-based, TR-FRET, antagonist arm of biased-ligand search; actives 0.48% (n = 360,000); MC4R-expressing cells, MTII-stimulated cAMP, LANCE TR-FRET; inhibition, % at 6.5 µM;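 active = inhibition above its plate's cutoff, the mean of tested wells on that plate plus 3 SD, cut at about 29% in these data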;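 also: 0% = Melanotan II alone and 100% = Melanotan II plus saturating MCL0020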
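system = U2OS cells with stable human MC4R expression | also added = Melanotan II challenge after compound preincubation | dosing = one concentration, 6.5 µM nominal | incubation = compound 30 min, challenge 1 h, detection 1 h | measured by = TR-FRET with Eu-cAMP and labeled anti-cAMP, 671 nm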
MC4R ag barr: MC4R agonists recruiting beta-arrestin, primary screen, cell-based, luminescence, agonist arm of biased-ligand search; U2OS MC4R beta-arrestin complementation; percent of melanotan II response, DMSO zero; activation, % at 8.9 µM; actives 0.98% (n = 360,000); AID 540308, 2011;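 active = activation above a per-plate cutoff, the mean activation of sample wells on that plate plus 3 SD, cut at about 8% in these data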
NR1D1 modulator: modulators of Rev-erb alpha DNA binding, primary screen, biochemical, FITC-DNA, fluorescence polarization, uHTS | Nuclear receptor subfamily 1 group D member 1 (Homo sapiens), P20393 | Rev-erbα–FITC-DNA binding, 90 min | activity, % at 10 µM | actives 0.79% (n = 370,000) | AID 1259318, 2017;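 active = activity above about 14%, limit read from the data; passing the limit was not always enough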;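 also: 0% = DMSO wells with 35 nM protein and 100% = DMSO wells with 750 nM protein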
Target sequence (P20393 whole entry, looked up): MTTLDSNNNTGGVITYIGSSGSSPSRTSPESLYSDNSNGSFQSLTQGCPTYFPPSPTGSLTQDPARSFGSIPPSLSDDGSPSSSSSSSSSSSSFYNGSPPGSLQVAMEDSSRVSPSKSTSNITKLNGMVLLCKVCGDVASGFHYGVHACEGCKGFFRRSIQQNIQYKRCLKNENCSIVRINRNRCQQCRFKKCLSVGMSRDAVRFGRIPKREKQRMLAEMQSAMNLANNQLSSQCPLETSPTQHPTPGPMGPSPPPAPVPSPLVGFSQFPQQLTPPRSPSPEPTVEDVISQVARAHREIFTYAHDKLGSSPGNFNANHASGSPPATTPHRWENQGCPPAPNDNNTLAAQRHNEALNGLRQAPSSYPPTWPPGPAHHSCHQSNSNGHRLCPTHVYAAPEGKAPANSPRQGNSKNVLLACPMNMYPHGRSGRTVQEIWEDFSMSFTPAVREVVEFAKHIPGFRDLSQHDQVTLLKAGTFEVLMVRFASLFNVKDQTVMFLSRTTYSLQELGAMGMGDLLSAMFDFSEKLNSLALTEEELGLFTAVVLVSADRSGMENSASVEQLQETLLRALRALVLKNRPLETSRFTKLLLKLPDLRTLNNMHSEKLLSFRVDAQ
NTR1 agonist: agonists of human NTR1, primary screen, imaging, U2OS cells, beta-arrestin-GFP, high content; Neurotensin receptor type 1 (Homo sapiens), P30989; AID 493036, 2011; activation, % at 20 µM; NTR1-U2OS beta-arrestin-GFP spot imaging, agonist mode; actives 0.17% (n = 330,000);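 active = activation at or above 40% of the spot to cytoplasm intensity ratio, with at least 20 cells analyzed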;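 also: 0% = DMSO without peptide and 100% = 100 nM NTR1 peptide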
PG9 Ab binder: binders of HIV-1 gp120 antibody PG9, primary screen, biochemical, TR-FRET. HIV-1 gp120 / PG9 antibody interaction. TR-FRET gp120-PG9 antibody binding. inhibition, % at 6.7 µM. actives 0.43% (n = 360,000). AID 624416, 2012; in the data active = inhibition above about 8.5%
PG9 binder conf: binders of anti-gp120 antibody PG9, confirmation, biochemical, TR-FRET | actives 90% (n = 1,500) | TR-FRET PG9 antibody binding | AID 651571, 2012 | inhibition, % at 6.7 µM | shares compounds with PG9 Ab binder; in the data active = inhibition above about 9%
PGV04 counter: binders of control antibody PGV04, counter-screen for PG9 antibody binder project, biochemical, TR-FRET, distinct HIV envelope site. shares compounds with PG9 Ab binder. TR-FRET PGV04 antibody-gp120 binding. inhibition, % at 6.7 µM. actives 95% (n = 1,500); in the data active = inhibition above about 9.5%
PG9 binder DR: small-molecule binders of antibody PG9, dose response, biochemical, TR-FRET, HIV-1 gp120 antibody | shares compounds with PG9 Ab binder | TR-FRET PG9 antibody-gp120 binding inhibition | IC50, µM | 95 tested, under 10 active | AID 651848, 2012; in the data active = IC50 below about 10 µM
PGV04 DR counter: binders of control antibody PGV04, dose response, counter-screen for PG9 antibody binder project, biochemical, TR-FRET, distinct HIV envelope site | actives 20% (n = 95) | IC50, µM | shares compounds with PG9 Ab binder | TR-FRET binding to control antibody PGV04
PG126 binding DR: binders of control antibody PG126, dose response, counter-screen for PG9 antibody binder project, biochemical, TR-FRET, distinct HIV envelope site; actives 20% (n = 95); TR-FRET binding to antibody PG126, counterscreen; shares compounds with PG9 Ab binder; IC50, µM
Rev-erbA confirm: modulators of Rev-erb alpha DNA binding, confirmation, biochemical, FITC-DNA, fluorescence polarization, single point. shares compounds with NR1D1 modulator. 90 min. activation, % at 25 µM. actives 61% (n = 3,000);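 active = activation at or above a set limit, or at least 3 SD above the negative control mean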;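 also: 0% = 35 nM protein with DMSO and 100% = 750 nM protein high control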
RORg DNA counter: modulation of RORgamma DNA binding, dose response, counter-screen for Rev-erb alpha modulator project, biochemical, fluorescence polarization, FITC-DNA; shares compounds with NR1D1 modulator; purified RORgamma protein-FITC-DNA binding; IC50, µM; actives 8% (n = 910); AID 1259320, 2017;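 active = Compounds whose fitted half-maximal concentration for disrupting protein-DNA binding is below 10 micromolar; the record names Rev-erb in its text, so the target is in doubt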
* marks the source's active call; other numbers are inactive results; i = inactive; · = no result given. Rule as the data show it, unless noted: active = IC50 below about 9 µM; inactive = the rest.

SMILES | MC4R antagonist | MC4R ag barr | NR1D1 modulator | NTR1 agonist | PG9 Ab binder | PG9 binder conf | PGV04 counter | Rev-erbA confirm | others
CCSc1nnc(NC(=O)c2cc3c(s2)CCCC3)s1 | -7 | 6 | 33* | 6 | 12* | 23* | 18* | 38* | PG9 binder DR=>67;PGV04 DR counter=i;PG126 binding DR=i;RORg DNA counter=>40
Cc1ccc(-c2cc(C(=O)O)c3cc(Br)ccc3n2)o1 | 15 | -2 | -3 | 0 | 14* | 10* | 20* | ·
COc1cc(NC(=O)c2ccc(F)cc2)ccc1NC(=O)c1cc2ccccc2o1 | 1 | 3 | -8 | -1 | -2 | · | · | ·
CCn1ncc(Br)c1C(=O)Nc1ccccc1OC | 3 | 0 | -2 | 2 | -2 | · | · | ·
CCC(=O)c1cn(CC(=O)Nc2ccccc2Cl)c2ccccc12 | 19 | 0 | 80* | 2 | 11* | 14* | 15* | 44* | RORg DNA counter=>40
CC(=O)c1cc(-c2ccccc2)n(CC(=O)NCc2ccccc2Cl)c1C | · | · | 2 | · | · | · | · | ·
Clc1ccc(-c2ccc(-c3nn4c(-c5ccco5)nnc4s3)o2)cc1 | 13 | 7 | -12 | 14 | 0 | · | · | ·
CC(=O)Nc1ccc(-c2cc(-c3ccc(NC(C)=O)cc3)nc(-c3ccc(NC(C)=O)cc3)n2)cc1 | 19 | -2 | 52* | -1 | 29* | 25* | 45* | 35*
CCC[C@H](/C=C/C(=O)OC(C)(C)C)Sc1ccc(OC)cc1 | · | · | 7 | · | · | · | · | ·
COc1cccc(CNC(=O)[C@H]2CCCN2C(=O)[C@H]2CCCN2C(=O)c2ccccc2C(F)(F)F)c1 | · | · | 2 | · | 0 | · | · | ·
N#CC(C#N)=C1NC(N)=C(C#N)C(c2ccccc2)=C1C#N | 8 | -2 | -5 | -1 | 22* | 21* | 26* | ·
CC(OC(=O)/C=C/c1ccc2ccccc2n1)C(=O)NCc1ccccc1 (stereo not drawn) | -2 | -4 | 11 | 0 | 15* | 11* | 13* | ·
COC(=O)Nc1nc(-c2ccccc2)c(C(=O)c2ccc(Cl)cc2)s1 | -26 | -2 | 30* | -1 | 44* | 44* | 65* | 31*
CCCCCCCCNS(=O)(=O)/C=C/c1ccccc1CNC(=O)OC(C)(C)C | · | · | 0 | · | · | · | · | ·
CC(C)(C)CNC(=O)c1ccc2c(c1)S(=O)(=O)c1cc(Cl)ccc1C2=O | 6 | 0 | -1 | 13 | -1 | · | · | ·
COC(=O)[C@]12C[C@H](CC(=O)NCc3ccc(C)o3)C(=O)N(Cc3ccccc3)C1=C[C@H](C(C)C)O[C@@H]2C1CC1 | · | · | 1 | · | 0 | · | · | ·
O=C(CCc1nc2sc3c(c2c(=O)[nH]1)CCCC3)Nc1cccc(Cl)c1 | -1 | 8.3* | 30* | 6 | 36* | 28* | 38* | 21*
COc1ccc(-n2c(SCC(=O)c3ccc4ccccc4c3)nnc2-c2ccccc2)cc1 | · | · | 2 | · | · | · | · | ·
Cc1nc(-c2ccc(Br)cc2)ccc1C(=O)O | 14 | 0 | 4 | 0 | 14* | 24* | 30* | ·
COC(=O)[C@]12C[C@H](CC(=O)NCc3ccc(OC)c(OC)c3)C(=O)N(Cc3cccc4ccccc34)C1=C[C@H](C(C)(C)C)O[C@@H]2C | · | · | 0 | · | · | · | · | ·
N#Cc1c(NC(=O)C2CC=CCC2C(=O)O)sc2c1CCCCCC2 (stereo not drawn) | 3 | 0 | 1 | 1 | 11* | 9.0* | 9.4* | ·
O=C(C1=C(O)C(=O)N(CC2CCCO2)C1c1ccc(Cl)cc1Cl)c1ccco1 (stereo not drawn) | 3 | -1 | -5 | 2 | 11* | 19* | 23* | ·
CCc1cc2cc(C(=O)Nc3ccc(C)cc3)sc2s1 | 1 | 6 | 45* | -1 | 31* | 29* | 36* | 17*
O=C(O)COc1nn(Cc2ccccc2)c2ccccc12 | · | · | -1 | · | · | · | · | ·
O=c1ccc(-c2ccc(S(=O)(=O)N3CCN(c4ccccc4)CC3)o2)n[nH]1 | 4 | -1 | 120* | 0 | 25* | 43* | 48* | 62* | RORg DNA counter=>40
SMILES | MC4R antagonist | MC4R ag barr | NR1D1 modulator | NTR1 agonist | PG9 Ab binder | PG9 binder conf | PGV04 counter | Rev-erbA confirm | others
CC(C)c1ccc(-c2c(C#N)c(N)nc(SCC(=O)N3CCCCC3)c2C#N)cc1 | 1 | -1 | 83* | 4 | 42* | 69* | 66* | 69* | PG9 binder DR=6*;PGV04 DR counter=3.4*;PG126 binding DR=4*;RORg DNA counter=>40
Cc1cc(Br)cn2c(Cc3cccc(F)c3)c(-c3ccc(C#N)cc3)nc12 | · | · | 27* | · | 9.2* | 15* | 21* | 13*
Cc1ccccc1NC(=O)OC1CC2CC1[C@H]1CCCCN1[C@H]2Cc1ccccc1 (stereo partly drawn) | · | · | 3 | · | · | · | · | ·
COc1ccc(-c2cc(-c3nnc(SCC(=O)NC4CCCCC4)n3N)[nH]n2)cc1 | · | · | -4 | · | · | · | · | ·
COc1cc2cc(C(=O)N(C)Cc3ccccc3)[nH]c2cc1OC | 7 | -2 | 31* | 1 | 16* | 15* | 22* | 12
O=C(Cn1nnc(-c2ccccc2NC(=O)c2ccccc2F)n1)NC1CCCC1 | 2 | 1 | 23* | 1 | 12* | 40* | 43* | 27*
O=C1COc2ccc(C(=O)COC(=O)c3nc(Cl)ccc3Cl)cc2N1 | 5 | 0 | -3 | -1 | 1 | · | · | ·
